Screening results: PubChem, The Scripps Research Institute Molecular Screening Center
A selection: hits, their analogues and other compounds. The true share with any hit is near 2%.
LEDGF integ inh – blockers of LEDGF/p75-dependent integrase strand transfer – biochemical, TR-FRET, high throughput, primary screen; TR-FRET IN-LEDGF/p75 DNA integration, Eu/Cy5; HIV-1 integrase (with human LEDGF/p75); 0.64% of 370,000 active; inhibition, % at 3.7 µM;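 active means inhibition above the screen-wide mean plus 3 SD, cut at about 13% in these data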;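 further: signal is the Cy5 over europium emission ratio at 671 and 618 nm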
ASAP1 GAP inh – inhibitors of human ASAP1 ArfGAP activity, primary screen, biochemical, fluorescence polarization. Arf-GAP with SH3 domain, ANK repeat and PH domain-containing protein 1 (Homo sapiens), …. ASAP1-stimulated ARF1 GTP hydrolysis, GDP FP detection. inhibition, % at 16.5 µM. 0.19% of 360,000 active
MBD2 DNA inh – inhibitors of MBD2 binding to methylated DNA, primary screen, biochemical, TR-FRET, DNA-binding domain, human; Methyl-CpG-binding domain protein 2 (Homo sapiens), Q9UBB5; MBD2 binding to methylated oligonucleotide; inhibition, % at 4.4 µM; 0.31% of 370,000 active; AID 686964, 2013; in the data active means inhibition above about 13%
UHRF1 binding – UHRF1 methylated DNA binding inhibitors, primary screen, counter-screen for MBD2 inhibitor project, biochemical, TR-FRET, human UHRF1, single concentration; E3 ubiquitin-protein ligase UHRF1 (Homo sapiens), Q96T88; UHRF1 binding to methylated oligo; inhibition, % at 4.4 µM; 0.75% of 370,000 active; AID 687016, 2013; in the data active means inhibition above about 21%;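 further: UHRF1 SRA domain binding a hemimethylated CpG hairpin DNA probe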
ARFGAP1 inhibitor – inhibitors of rat ARFGAP1 GAP activity, primary screen, biochemical, fluorescence polarization, GDP tracer. Arfgap1-stimulated ARF1 GTP hydrolysis, GDP FP detection. inhibition, % at 16.5 µM. ADP-ribosylation factor GTPase-activating protein 1 (Rattus norvegicus), Q62848. 0.26% of 360,000 active;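 active means inhibition above a per-plate limit, mean inhibition of low control wells plus 3 SD, cut at about 25% in these data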
Target sequence (Q62848 1-136 limits assumed): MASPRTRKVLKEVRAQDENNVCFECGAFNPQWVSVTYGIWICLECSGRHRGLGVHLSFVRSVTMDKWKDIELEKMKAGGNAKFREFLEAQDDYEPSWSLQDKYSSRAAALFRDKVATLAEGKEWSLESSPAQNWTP
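system = rat Arfgap1 catalytic domain, aa 1-136 | technique = FP, GDP Alexa 633 tracer displaced from anti-GDP antibody, 620/688 nm | compound = one concentration, 16.5 µM, DMSO 1.26% | medium = HEPES-based buffer, pH 7.5 | timing = compound-enzyme preincubation 20 min, reaction 120 min, detection 60 min, 25 °C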
TDP2 absorb – human TDP2 enzyme inhibitors, primary screen, biochemical, epi absorbance, recombinant enzyme; inhibition, % at 12.8 µM; AID 720702, 2013; T5PNP hydrolysis, p-nitrophenol absorbance 415 nm; 0.34% of 370,000 active;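 active means inhibition above the mean of all tested compounds plus 3 SD, set per campaign, cut at about 25% in these data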
Target sequence (O95551 whole entry, looked up): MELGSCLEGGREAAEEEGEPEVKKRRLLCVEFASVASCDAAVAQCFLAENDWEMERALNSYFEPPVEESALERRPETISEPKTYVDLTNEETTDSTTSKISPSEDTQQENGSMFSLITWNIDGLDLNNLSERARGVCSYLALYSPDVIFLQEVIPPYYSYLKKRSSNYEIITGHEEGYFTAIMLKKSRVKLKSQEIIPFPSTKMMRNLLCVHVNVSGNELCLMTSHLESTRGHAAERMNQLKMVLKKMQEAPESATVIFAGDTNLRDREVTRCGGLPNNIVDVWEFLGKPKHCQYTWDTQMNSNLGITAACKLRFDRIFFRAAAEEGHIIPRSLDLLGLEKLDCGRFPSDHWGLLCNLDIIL
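Assay system: recombinant human TDP2 / Reagent: T5PNP substrate at 5 mM, a TopII-DNA adduct mimic / Measured by: epi absorbance from released p-nitrophenol / Evaluation: % inhibition relative to enzyme-containing and enzyme-free wells / Control set: enzyme-free and DMSO wells / Replicates: each compound tested once, singlicate / Schedule: enzyme reaction with compound for 2 h at 37 °C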
TDP2 confirm – human TDP2 enzyme inhibitors, retest, confirmation, biochemical, epi absorbance, recombinant enzyme; 22% of 1,100 active; inhibition, % at 12.8 µM; shares compounds with TDP2 absorb; absorbance read-out
Numbers stand for hits. Unless noted, no stated cut-off is given here; in the data, active means inhibition above about 25%; inactive means the rest.

`COc1ccccc1-c1ccc(SCC(=O)NC2CCCC2)nn1` gave LEDGF integ inh inactive, ASAP1 GAP inh inactive, MBD2 DNA inh inactive, UHRF1 binding inactive, ARFGAP1 inhibitor inactive, TDP2 absorb 37 and TDP2 confirm inactive.
O=C(CNC(=O)c1ccc([N+](=O)[O-])cc1)N/N=C/c1c[nH]c2ccccc12 was read as LEDGF integ inh inactive, ASAP1 GAP inh inactive, MBD2 DNA inh inactive, UHRF1 binding inactive, ARFGAP1 inhibitor inactive, TDP2 absorb 27 and TDP2 confirm inactive.
For NC(=O)C1CCCN(C(=O)CCCNC(=O)c2ccc(Cl)cc2)C1 (centres undefined) the results were LEDGF integ inh inactive, ASAP1 GAP inh inactive, MBD2 DNA inh inactive, UHRF1 binding inactive, ARFGAP1 inhibitor inactive, TDP2 absorb 30 and TDP2 confirm inactive.
Cc1ccc(OCCNC(=O)c2ccc(NC(=O)CC3SC(N4CCCC4)=NC3=O)cc2)cc1 (centres undefined) was read as LEDGF integ inh inactive, ASAP1 GAP inh inactive, MBD2 DNA inh inactive, UHRF1 binding inactive, ARFGAP1 inhibitor inactive, TDP2 absorb 40 and TDP2 confirm inactive.
`C=CCOc1cccc(C2C(C(=O)c3ccco3)=C(O)C(=O)N2CCN2CCOCC2)c1` (centres undefined) gave LEDGF integ inh inactive, ASAP1 GAP inh inactive, MBD2 DNA inh inactive, UHRF1 binding inactive, ARFGAP1 inhibitor inactive, TDP2 absorb 41 and TDP2 confirm inactive.
Screening COc1ccccc1-c1ccc(SCC(=O)NC2CCCCC2)nn1 returned LEDGF integ inh inactive, ASAP1 GAP inh inactive, MBD2 DNA inh inactive, UHRF1 binding inactive, ARFGAP1 inhibitor inactive and TDP2 absorb inactive.
For O=C(Cn1cc(COc2cc(F)cc(F)c2)nn1)c1ccc(O)cc1 the results were LEDGF integ inh inactive, ASAP1 GAP inh inactive, MBD2 DNA inh inactive, UHRF1 binding inactive, ARFGAP1 inhibitor inactive and TDP2 absorb inactive.
COc1ccc(S(=O)(=O)N2CCN(C(=S)NCCc3ccccc3)CC2)cc1 was read as LEDGF integ inh inactive, ASAP1 GAP inh inactive, MBD2 DNA inh inactive, UHRF1 binding inactive, ARFGAP1 inhibitor inactive and TDP2 absorb inactive.
`CC1(C)CNc2cc(N)ccc2S1` gave LEDGF integ inh inactive, ASAP1 GAP inh inactive, MBD2 DNA inh inactive, UHRF1 binding inactive, ARFGAP1 inhibitor inactive, TDP2 absorb 38 and TDP2 confirm inactive.
`CC1=NN(c2ccccc2)C(=O)C1C(=O)c1cc([N+](=O)[O-])cc([N+](=O)[O-])c1` (centres undefined) gave LEDGF integ inh inactive, ASAP1 GAP inh inactive, MBD2 DNA inh inactive, UHRF1 binding inactive, ARFGAP1 inhibitor inactive, TDP2 absorb 47 and TDP2 confirm inactive.
Screening COc1ccc(-c2noc3c2-c2nc(-c4ccccc4)sc2CC3)cc1 returned LEDGF integ inh inactive, ASAP1 GAP inh inactive, MBD2 DNA inh inactive, UHRF1 binding inactive, ARFGAP1 inhibitor inactive and TDP2 absorb inactive.
Cc1nc2c3ccccc3nc(NNC(=O)CCC(=O)N3CCC(C)CC3)n2n1 was read as LEDGF integ inh inactive, ASAP1 GAP inh inactive, MBD2 DNA inh inactive, UHRF1 binding inactive, ARFGAP1 inhibitor inactive, TDP2 absorb 29 and TDP2 confirm inactive.
Screening CC(=O)C(C(C)=O)C1(O)C(=O)c2ccccc2C1=O returned LEDGF integ inh inactive, ASAP1 GAP inh 27, MBD2 DNA inh inactive, UHRF1 binding inactive, ARFGAP1 inhibitor 32, TDP2 absorb 44 and TDP2 confirm 68.
`O=C(NNC(=O)c1sccc1-n1cccc1)c1cccs1` gave LEDGF integ inh inactive, ASAP1 GAP inh inactive, MBD2 DNA inh inactive, UHRF1 binding inactive, ARFGAP1 inhibitor inactive and TDP2 absorb inactive.
`CCCCNC(=O)C1(C(C)=O)CC(C(=O)OCC)=NO1` (centres undefined) gave LEDGF integ inh inactive, MBD2 DNA inh inactive, UHRF1 binding inactive and TDP2 absorb inactive.
Cc1ccc(S(=O)(=O)N(Cc2ccccc2Cl)C(=O)N2CCN(C)CC2)cc1 was read as LEDGF integ inh inactive, ASAP1 GAP inh inactive, MBD2 DNA inh inactive, UHRF1 binding inactive, ARFGAP1 inhibitor inactive and TDP2 absorb inactive.
COc1ccc(S[C@]2(C(=O)N(C)C)CC(=O)N[C@@H]2c2ccc(OC)cc2)cc1 was read as LEDGF integ inh inactive, MBD2 DNA inh inactive, UHRF1 binding inactive and TDP2 absorb inactive.
Cc1cnc(C(=O)Nc2c(-c3ccccc3)[nH][nH]c2=O)cn1 was read as LEDGF integ inh inactive, ASAP1 GAP inh inactive, MBD2 DNA inh inactive, UHRF1 binding inactive, ARFGAP1 inhibitor inactive and TDP2 absorb inactive.
`CN(C)/C=N/c1nc(Sc2ccc(C(F)(F)F)cc2[N+](=O)[O-])n[nH]1` gave LEDGF integ inh inactive, ASAP1 GAP inh inactive, MBD2 DNA inh inactive, UHRF1 binding inactive, ARFGAP1 inhibitor inactive and TDP2 absorb inactive.
For CCOC(=O)C(=O)N/N=C/c1cccc(Br)c1 the results were LEDGF integ inh inactive, ASAP1 GAP inh inactive, MBD2 DNA inh inactive, UHRF1 binding inactive, ARFGAP1 inhibitor inactive, TDP2 absorb 25 and TDP2 confirm inactive.
For CCCC1CCC2(CC1)CCC2OC(=S)Nc1ccc(Br)cc1 (centres undefined) the results were LEDGF integ inh inactive, MBD2 DNA inh inactive, UHRF1 binding inactive and TDP2 absorb inactive.
`CC(C)(C)C(=O)[C@@H]1[C@@H]2C(=O)N(c3ccc4c(c3)OCCO4)C(=O)[C@@H]2C2c3ccccc3C=CN21` (some centres undefined) gave LEDGF integ inh inactive, ASAP1 GAP inh inactive, MBD2 DNA inh inactive, UHRF1 binding inactive, ARFGAP1 inhibitor inactive, TDP2 absorb 27 and TDP2 confirm inactive.
For COC(=O)[C@]12C=CCN1[C@@H](c1ccc(C(F)(F)F)cc1)c1c(c3ccccc3n1S(=O)(=O)c1ccc(C)cc1)C2 the results were LEDGF integ inh inactive, MBD2 DNA inh inactive, UHRF1 binding inactive and TDP2 absorb inactive.
For O=C(O)[C@@H]1CCCN1C(=O)CCc1c[nH]c2ccccc12 the results were LEDGF integ inh inactive, ASAP1 GAP inh inactive, MBD2 DNA inh inactive, UHRF1 binding inactive, ARFGAP1 inhibitor inactive, TDP2 absorb 25 and TDP2 confirm inactive.
